Activity calls are given as the source filed them. The rule behind the calls is not given here.
Columns and labels:
PC-3M = assay: Inhibition of PC3M cells by SRB assay after 96 hrs; assay type: functional; conditions: Homo sapiens
[1] = target: RAC-beta serine/threonine-protein kinase (Homo sapiens, UniProt P31751); assay: Inhibition of PKBbeta by radiometric filter binding assay
[2] = target: cAMP-dependent protein kinase (PKA) (Homo sapiens, UniProt P22694+P17612+P22612); assay: Inhibition of PKA by radiometric filter binding assay; assay type: protein assay
Cytochrome P450 3A4 = Cytochrome P450 3A4 (Homo sapiens, UniProt P08684); assay: Inhibition of CYP3A4; assay type: ADME
U-87 MG [3] = assay: Decrease in pFKHR protein levels in U87MG cells after 1 hr by Western blotting; assay type: functional, cell-based; conditions: Homo sapiens; U-87MG ATCC
How it was run: (§1)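 U87MG glioblastoma cells were treated for 1 h across a titration of inhibitor concentrations. Phosphorylation states of PI3K-PKB-mTOR pathway components were then read out by Western blot with phospho-specific antibodies.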

Cytochrome P450 2C19 = Cytochrome P450 2C19 (Homo sapiens, UniProt P33261); assay: Inhibition of CYP2C19; assay type: ADME
Cytochrome P450 1A2 = target: T1, Cytochrome P450 1A2 (Homo sapiens, UniProt P05177); assay: Inhibition of CYP1A2; assay type: ADME
T1 sequence (P05177 whole entry): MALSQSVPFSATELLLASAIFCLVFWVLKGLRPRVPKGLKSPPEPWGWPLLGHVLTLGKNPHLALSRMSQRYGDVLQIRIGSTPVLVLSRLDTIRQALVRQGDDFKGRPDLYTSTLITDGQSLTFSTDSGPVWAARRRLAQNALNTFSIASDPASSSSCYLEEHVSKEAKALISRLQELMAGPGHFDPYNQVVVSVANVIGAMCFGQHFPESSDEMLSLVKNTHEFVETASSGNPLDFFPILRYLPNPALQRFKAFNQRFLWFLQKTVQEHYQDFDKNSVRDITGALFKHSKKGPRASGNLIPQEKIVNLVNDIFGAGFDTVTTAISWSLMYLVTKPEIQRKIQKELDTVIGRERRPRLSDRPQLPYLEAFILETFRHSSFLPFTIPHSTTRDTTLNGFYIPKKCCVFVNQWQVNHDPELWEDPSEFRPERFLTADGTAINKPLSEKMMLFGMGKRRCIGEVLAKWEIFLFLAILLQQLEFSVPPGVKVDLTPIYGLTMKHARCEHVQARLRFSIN

U-87 MG [4] = assay: Decrease in pGSK3-beta protein levels in U87MG cells after 1 hr by Western blotting; assay type: functional, cell-based; conditions: Homo sapiens; U-87MG ATCC; how it was run: as §1
U-87 MG [5] = assay: Decrease in pS6 protein levels in U87MG cells after 1 hr by Western blotting; assay type: functional, cell-based; conditions: Homo sapiens; U-87MG ATCC; how it was run: as §1
U-87 MG [6] = assay: Increase in pSer473-PKB protein levels in U87MG cells after 1 hr by Western blotting; assay type: functional, cell-based; conditions: Homo sapiens; U-87MG ATCC; how it was run: as §1
[7] = target: T2, Serine/threonine-protein kinase AKT (Homo sapiens, UniProt P31751+Q9Y243+P31749); assay: Inhibition of GSK3-beta phosphorylation in PC3M cells after 1 hr by ELISA; assay type: functional, cell-based
Cytochrome P450 2D6 = Cytochrome P450 2D6 (Homo sapiens, UniProt P10635); assay: Inhibition of CYP2D6; assay type: ADME
HCT-116 = assay: Inhibition of HCT116 cells by SRB assay after 96 hrs; assay type: functional; conditions: Homo sapiens, HCT-116, 96 h
U-87 MG [8] = assay: Inhibition of U87MG cells by SRB assay after 96 hrs; assay type: functional, U-87MG ATCC; conditions: Homo sapiens
Cytochrome P450 2C9 = Cytochrome P450 2C9 (Homo sapiens, UniProt P11712); assay: Inhibition of CYP2C9; assay type: ADME
[9] = target: T2, Serine/threonine-protein kinase AKT; assay: Inhibition of GSK3-beta phosphorylation in U87MG cells by ELISA; assay type: functional, cell-based; conditions: u-87mg atcc

RAC-beta serine/threonine-protein kinase, sequence (P31751 whole entry): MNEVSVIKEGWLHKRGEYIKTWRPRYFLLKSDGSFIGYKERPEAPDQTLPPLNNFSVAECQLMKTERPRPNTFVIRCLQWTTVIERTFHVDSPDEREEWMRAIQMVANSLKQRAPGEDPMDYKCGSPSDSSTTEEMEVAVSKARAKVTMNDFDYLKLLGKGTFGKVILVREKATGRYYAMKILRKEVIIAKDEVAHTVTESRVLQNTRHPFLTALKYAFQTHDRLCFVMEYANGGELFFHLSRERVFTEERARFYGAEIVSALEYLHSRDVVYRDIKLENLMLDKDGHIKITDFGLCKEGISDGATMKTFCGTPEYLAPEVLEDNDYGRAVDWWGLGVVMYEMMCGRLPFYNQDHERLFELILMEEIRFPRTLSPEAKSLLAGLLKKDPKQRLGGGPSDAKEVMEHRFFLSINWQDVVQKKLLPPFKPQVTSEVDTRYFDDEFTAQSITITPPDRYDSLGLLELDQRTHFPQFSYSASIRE
Cytochrome P450 3A4, sequence (P08684 whole entry): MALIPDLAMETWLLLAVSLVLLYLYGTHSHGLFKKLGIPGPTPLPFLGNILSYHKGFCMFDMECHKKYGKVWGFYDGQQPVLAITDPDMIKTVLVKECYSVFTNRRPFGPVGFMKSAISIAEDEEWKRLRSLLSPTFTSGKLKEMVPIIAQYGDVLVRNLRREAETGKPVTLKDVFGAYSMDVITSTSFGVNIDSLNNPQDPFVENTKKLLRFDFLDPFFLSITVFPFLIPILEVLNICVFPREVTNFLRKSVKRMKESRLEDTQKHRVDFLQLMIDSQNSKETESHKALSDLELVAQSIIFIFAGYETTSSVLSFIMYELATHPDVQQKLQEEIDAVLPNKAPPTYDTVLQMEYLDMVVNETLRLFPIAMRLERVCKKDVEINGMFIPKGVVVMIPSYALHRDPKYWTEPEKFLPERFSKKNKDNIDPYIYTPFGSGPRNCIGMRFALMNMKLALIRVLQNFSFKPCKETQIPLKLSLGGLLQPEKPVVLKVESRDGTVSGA
Cytochrome P450 2C19, sequence (P33261 whole entry): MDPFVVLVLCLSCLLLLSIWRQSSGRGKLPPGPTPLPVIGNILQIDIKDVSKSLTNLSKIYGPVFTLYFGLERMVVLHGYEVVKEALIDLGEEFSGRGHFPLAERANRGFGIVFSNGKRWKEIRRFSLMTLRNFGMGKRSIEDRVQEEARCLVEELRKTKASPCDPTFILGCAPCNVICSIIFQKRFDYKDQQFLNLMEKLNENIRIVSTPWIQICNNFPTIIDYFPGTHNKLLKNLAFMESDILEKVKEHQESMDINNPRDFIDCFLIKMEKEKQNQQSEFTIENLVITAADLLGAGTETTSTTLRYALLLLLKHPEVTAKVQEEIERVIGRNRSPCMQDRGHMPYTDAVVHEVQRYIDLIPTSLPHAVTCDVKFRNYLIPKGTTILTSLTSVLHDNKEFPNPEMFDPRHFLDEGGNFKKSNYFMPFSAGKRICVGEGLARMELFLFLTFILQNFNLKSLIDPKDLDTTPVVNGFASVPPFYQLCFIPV
Cytochrome P450 2D6, sequence (P10635 whole entry): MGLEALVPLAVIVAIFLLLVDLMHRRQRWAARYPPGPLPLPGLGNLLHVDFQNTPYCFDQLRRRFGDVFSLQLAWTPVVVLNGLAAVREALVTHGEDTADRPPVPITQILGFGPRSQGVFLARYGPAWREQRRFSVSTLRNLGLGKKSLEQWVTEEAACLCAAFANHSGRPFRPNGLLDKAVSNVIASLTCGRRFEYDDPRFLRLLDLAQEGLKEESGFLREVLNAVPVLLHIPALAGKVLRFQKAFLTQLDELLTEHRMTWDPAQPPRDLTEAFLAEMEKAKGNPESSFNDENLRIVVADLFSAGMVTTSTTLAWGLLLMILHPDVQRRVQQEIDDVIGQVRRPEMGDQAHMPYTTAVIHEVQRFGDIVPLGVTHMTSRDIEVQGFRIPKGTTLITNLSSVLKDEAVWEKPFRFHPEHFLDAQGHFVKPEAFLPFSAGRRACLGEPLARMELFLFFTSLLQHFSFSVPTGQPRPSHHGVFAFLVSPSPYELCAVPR
Cytochrome P450 2C9, sequence (P11712 whole entry): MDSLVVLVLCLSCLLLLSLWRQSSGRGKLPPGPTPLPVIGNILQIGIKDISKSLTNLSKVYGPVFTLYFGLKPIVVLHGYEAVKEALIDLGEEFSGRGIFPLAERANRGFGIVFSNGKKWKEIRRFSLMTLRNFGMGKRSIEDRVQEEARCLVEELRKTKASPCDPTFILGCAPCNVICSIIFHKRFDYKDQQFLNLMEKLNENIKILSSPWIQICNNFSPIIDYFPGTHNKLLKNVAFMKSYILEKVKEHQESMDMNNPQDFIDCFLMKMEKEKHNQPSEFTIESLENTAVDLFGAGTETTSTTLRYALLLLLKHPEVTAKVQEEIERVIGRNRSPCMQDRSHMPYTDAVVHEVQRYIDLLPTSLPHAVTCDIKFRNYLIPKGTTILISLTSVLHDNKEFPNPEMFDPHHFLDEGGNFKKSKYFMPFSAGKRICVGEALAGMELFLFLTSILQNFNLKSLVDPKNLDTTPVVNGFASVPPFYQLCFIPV

Work on `NC(c1ccc(Cl)cc1)c1ccc(-c2ncnc3[nH]cnc23)cc1` (centres undefined) yielded a GI50 (PC-3M) of 28 µM and an IC50 [1] of 0.009 µM.

In the case of `NC(Cc1ccccc1)c1ccc(-c2ncnc3[nH]cnc23)cc1` (centres undefined), the GI50 (PC-3M) is reported as 32 µM, the IC50 [1] is reported as 0.43 µM and the IC50 [2] is reported as 0.61 µM.

Compound `NC(c1ccccc1)c1ccc(-c2ncnc3[nH]cnc23)cc1` (centres undefined) has a GI50 (PC-3M) of 32 µM and an IC50 [1] of 0.4 µM.

For `CNCc1ccc(-c2ncnc3[nH]cnc23)cc1`, the GI50 (PC-3M) was greater than 50 µM, the IC50 [1] was 6.9 µM and the IC50 [2] was 5.2 µM.

For `NCCc1ccc(-c2ncnc3[nH]cnc23)cc1`, the IC50 [1] was 9.5 µM.

With `CNCc1cccc(-c2ncnc3[nH]cnc23)c1` the GI50 (PC-3M) was greater than 50 µM, the IC50 [1] was 1.6 µM and the IC50 [2] was 5.5 µM.

`Clc1ccc(C2(c3ccc(-c4ncnc5[nH]cnc45)cc3)CCNCC2)cc1` was tested, and the IC50 (Cytochrome P450 3A4) was 10 µM, the Activity (U-87 MG [3]) was “Active” and the IC50 (Cytochrome P450 2C19) was 1.6 µM. For the same compound, the IC50 (Cytochrome P450 1A2) was greater than 10 µM, the Activity (U-87 MG [4]) was “Active” and the GI50 (PC-3M) was 4.5 µM. The Activity (U-87 MG [5]) was “Active”, the Activity (U-87 MG [6]) was “Active” and the IC50 [7] was 6 µM. It also gave an IC50 (Cytochrome P450 2D6) greater than 10 µM, a GI50 (HCT-116) of 5.7 µM and a GI50 (U-87 MG [8]) of 8.7 µM. The IC50 [2] was 0.033 µM, the IC50 (Cytochrome P450 2C9) was greater than 10 µM and the IC50 [9] was 1.9 µM.

For `CNC(c1ccc(Cl)cc1)c1ccc(-c2ncnc3[nH]cnc23)cc1` (centres undefined), the GI50 (PC-3M) was 16 µM, the IC50 [1] was 0.01 µM and the IC50 [2] was 0.015 µM.

With `NCCc1cccc(-c2ncnc3[nH]cnc23)c1` the GI50 (PC-3M) was greater than 50 µM and the IC50 [1] was 3.2 µM.

Reference: ChEMBL document CHEMBL1139878, “Rapid evolution of 6-phenylpurine inhibitors of protein kinase B through structure-based design” (J Med Chem, 2007)
